Screening results (PubChem BioAssay)
OX1R antag-1 = antagonists of human orexin 1 receptor (OX1R); inhibition, % at 6.6 µM; 330,000 compounds, 1.8% hits; O43613; OX1R-expressing cells, FRET antagonist read-out; in the data active = inhibition mostly above about 38%, no sharp cut-off; inactive = mostly below about 40%
Target sequence (O43613 whole entry, looked up): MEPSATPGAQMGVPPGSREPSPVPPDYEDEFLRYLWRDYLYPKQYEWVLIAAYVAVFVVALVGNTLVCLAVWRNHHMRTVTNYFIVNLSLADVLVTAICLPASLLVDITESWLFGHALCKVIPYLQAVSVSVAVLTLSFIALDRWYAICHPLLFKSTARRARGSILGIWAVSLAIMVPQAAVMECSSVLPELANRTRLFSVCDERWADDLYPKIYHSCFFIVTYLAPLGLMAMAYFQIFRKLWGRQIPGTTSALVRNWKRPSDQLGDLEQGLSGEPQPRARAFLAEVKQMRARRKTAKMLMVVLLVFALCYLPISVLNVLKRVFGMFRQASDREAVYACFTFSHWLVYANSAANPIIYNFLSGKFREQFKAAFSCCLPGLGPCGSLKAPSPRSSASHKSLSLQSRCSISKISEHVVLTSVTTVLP
CHO-K1 Ca antag = nonselective inhibitor or artifact in parental CHO-K1 cells. inhibition, % at 3 µM. 360,000 compounds, 0.6% hits. ATP-induced calcium, Fluo-8 fluorescence. AID 602250;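 active = inhibition above a per-plate cutoff, the plate's mean sample inhibition plus 3 SD, cut at about 24% in these data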
CHO parental Ca = signal in parental CHO cells, OX1R antagonist counter-screen | parental CHO-K1, ATP-induced calcium, Fluo-8 fluorescence | inhibition, % at 5.6 µM | 330,000 compounds, 0.63% hits;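 active = inhibition above that plate's mean sample inhibition plus 3 SD, cut at about 26% in these data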
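Measured by: calcium-sensitive Fluo-8 fluorescence / Test system: CHO parental line / Controls: ATP-challenged DMSO wells low, unchallenged DMSO wells high / Measure: % inhibition / Compound: single nominal dose of 5.6 µM per compound / Replicates: single well per compound, no replicates / Reagent: ATP as calcium-mobilizing challenge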
M1 PAM parental = M1 PAM counterscreen hit in parental CHO-K1 cells; 360,000 compounds, 0.02% hits; activation, % at 3 µM; ATP EC20, Fluo-8 calcium fluorescence; 0% at ATP EC20, 100% at ATP max;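 active = activation above the run cutoff, the mean activation of all test compounds plus 3 SD, cut at about 40% in these data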;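 also: peak over basal fluorescence ratio in a 140 s read after ATP addition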
CHO-K1 Ca ag = nonselective activator or artifact in parental CHO-K1 cells | Fluo-8 calcium fluorescence; scaled to maximal ATP response, vehicle zero | activation, % at 3 µM | 360,000 compounds, 0.48% hits | AID 602248; in the data active = activation above about 15%;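 also: untransfected CHO-K1 host cells lacking M1 receptor as counterscreen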
OX1R antag-2 = human HCRTR1 antagonism; CHO/OX1R cells, Fluo-8 calcium fluorescence, orexin A; 330,000 compounds, 0.43% hits; O43613; AID 434989; inhibition, % at 5 µM;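 active = inhibition above its plate's threshold, mean inhibition of all tested compounds on the plate plus 3 SD, cut at about 37% in these data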
Numbers stand for hits; . = inactive; / = no result given. The list is not random: actives were taken first. Their share in the collection is about 2.9%.

SMILES	OX1R antag-1	CHO-K1 Ca antag	CHO parental Ca	M1 PAM parental	CHO-K1 Ca ag	OX1R antag-2
C=C1C(=O)C=C2CN(C(=O)c3ccccc3)[C@@](Cc3ccc(F)cc3)(C(=O)OC)[C@@H]12	.	83.3	.	.	74.5	74.8
COc1ccc(CC(=O)NC(C)c2nnc(SCC(=O)Nc3nc(C)cs3)n2C)cc1 (centres undefined)	.	31	.	.	.	.
Cc1n[nH]c(=S)n(/N=C/c2cccc([N+](=O)[O-])c2)c1=O	.	.	.	.	.	.
N=C1/C(=C/c2cccn2-c2ccc([N+](=O)[O-])cc2)C(=O)N=C2SC=CN12	.	.	.	.	.	.
COc1ccc(CN(C)C(=O)C2CCN(C(=O)Nc3ccccc3)CC2)cc1	.	26	.	.	.	.
Oc1ccc(-c2csc(-c3ccccc3)n2)cc1O	.	.	28	.	.	.
O=C(CCCSc1ccccc1)Nc1ccc(Cl)c(S(=O)(=O)N2CCOCC2)c1	32	.	.	.	.	.
O=C1CC(Nc2ccc(N3CCOCC3)cc2)C(=O)N1c1ccccc1 (centres undefined)	.	.	.	.	.	.
CC1Cc2cc(S(=O)(=O)N3CCC(C(=O)N4CCN(c5ccccc5F)CC4)CC3)ccc2N1C(=O)C1CC1 (centres undefined)	.	29	.	.	.	.
COc1ccc(OC)c(NC(=O)CSc2nnc(C3CCCCC3)o2)c1	.	.	.	.	.	.
O=C1NC(=O)N2CCSC2(Cc2ccccc2)N1 (centres undefined)	/	.	/	.	.	/
O=C(c1cnn2c(C(F)F)cc(-c3ccccc3)nc12)N1CCN(Cc2ccc3c(c2)OCO3)CC1	.	.	.	.	.	.
O=C(NCCCn1ccnc1)c1cc2cc([N+](=O)[O-])ccc2oc1=O	69.3	.	.	.	.	.
C[C@@H]1CN([C@@H](C)CO)C(=O)CCCn2nncc2CO[C@@H]1CN(C)S(=O)(=O)c1cccc(C#N)c1	/	.	/	.	.	/
Cc1cccc(N(CC(=O)N2CCc3ccccc3C2)S(C)(=O)=O)c1C	.	.	.	.	.	.
O=C(CNC(=O)C(c1ccccc1)c1ccccc1)N/N=C\c1ccc(C(=O)O)cc1	.	.	.	.	.	.
Cc1ccc(C)c(-c2csc(NC(=O)c3c(C)noc3C)n2)c1	.	.	.	.	.	.
Cc1sc2nc3ccc(N4CCCC4)nn3c(=O)c2c1C	48.4	.	.	.	.	.
O=C1C(=Cc2ccc(F)cc2)CCc2ccccc21	/	.	/	.	.	/
COCc1ccc(CN2CCC(C(=O)Nc3cccc(-c4cccc(Cl)c4)c3)CC2)o1	.	.	61	.	.	74
COCc1ccc(CN2CCC(C(=O)Nc3cccc(-c4cscn4)c3)CC2)o1	.	.	.	.	.	.
Cc1ccc(S(=O)(=O)CCC(=O)NCCN2C(=O)S/C(=C\c3ccccc3)C2=O)cc1	.	.	.	.	19	.
CCOC(=O)c1cccc(NC(=O)COc2ccc([N+](=O)[O-])cc2)c1	.	.	.	.	.	.
CC(C1CC1)N(Cc1ccccc1)C(=S)Nc1ccccc1Cl (centres undefined)	.	.	.	.	18	.
Cc1nc2ccsc2c(=O)n1-c1cccc(Cl)c1	.	.	.	.	.	.
SMILES	OX1R antag-1	CHO-K1 Ca antag	CHO parental Ca	M1 PAM parental	CHO-K1 Ca ag	OX1R antag-2
C/C(=N/Nc1nc(C)c(C)s1)c1cccc([N+](=O)[O-])c1	.	.	.	.	.	.
Oc1ccc(N=Nc2ccc(Br)cc2)c(O)c1	.	.	.	.	.	.
COC(=O)c1cc2ccc(OC)cc2c2cc(OC)c(OC)cc12	.	.	.	.	.	.
Cc1nc2ccccc2c2oc(C(=O)Nc3ccc(C(C)C)cc3)cc12	66	25	.	.	.	.
COc1cc(/C=C2\S/C(=N/S(=O)(=O)Cc3ccccc3)NC2=O)c([N+](=O)[O-])cc1OC	.	.	.	.	.	.
CCN(Cc1ccccc1)C(=O)COC(=O)c1c(C)nsc1NC	50	.	.	.	.	.
CCN1CCc2c(sc(NC(=O)Nc3ccc(Cl)c(Cl)c3)c2C(N)=O)C1	.	59	94	.	95	99
